Test results published in ChEMBL document CHEMBL4020718, “Trifluoromethyl arylamides with antileukemia effect and intracellular inhibitory activity over serine/arginine-rich protein kinases (SRPKs)” (Eur J Med Chem, 2017).
The source made the active and inactive calls. The rule behind the calls is not given here.

Legend:
NALM-6 [1] = test: Effect on SRPK1 expression level in human NALM6 cells at 20 uM after 24 hrs by Western blot analysis; type: functional, cell-based
How it was run: (§1)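 Nalm6 treated 24 h at 20 µM (DMSO vehicle control), lysed at 2x10^7 cells/mL in PBS with 1% NP40, 1 mM EDTA, 150 mM NaCl, 10 mM Tris pH 7.4 plus protease/phosphatase inhibitors; on ice 10 min, sonicated, spun 15000 xg; SDS-PAGE, PVDF, milk block overnight, primary and secondary antibody 2 h each; representative of three.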

NALM-6 [2] = test: Induction of autophagy in human NALM6 cells at 20 uM after 24 hrs by acridin orange staining based fluorescence microscopy; type: functional, cell-based
How it was run: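 Nalm6 (7x10^4/well) exposed 24 h to 20 µM or 0.4% DMSO, washed in PBS, stained with 1 µM acridine orange at 37 °C for 15 min, washed, resuspended in PBS; autophagosomes (red fluorescence) viewed by fluorescence microscopy; three experiments.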

HL-60 [3] = test: Antiproliferative activity against human HL60 cells at 20 uM by trypan blue dye exclusion assay; type: functional, cell-based; details: TDE = time-dependent effect
How it was run: (§2)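 Nalm6 at 1x10^4 or HL60 at 1.5x10^4 cells per well exposed to 20 µM; DMSO (0.4% v/v) as control. Viable cells counted by trypan blue exclusion on a hemocytometer at 0, 24, 48, 72 and 96 h; growth inhibition relative to control.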

NALM-6 [4] = test: Induction of apoptosis in human NALM6 cells assessed as necrotic cells at 20 uM after 12 hrs by Annexin-V/FITC propidium iodide staining based flow cytometric analysis (reference value: 0.04%); type: functional
NALM-6 [5] = test: Effect on SRPK2 expression level in human NALM6 cells at 20 uM after 24 hrs by Western blot analysis; type: functional, cell-based; how it was run: as §1
NALM-6 [6] = test: Induction of apoptosis in human NALM6 cells assessed as late apoptotic cells at 20 uM after 12 hrs by Annexin-V/FITC propidium iodide staining based flow cytometric analysis (reference value: 0.45%); type: functional
NALM-6 [7] = test: Induction of apoptosis in human NALM6 cells assessed as viable cells at 20 uM after 24 hrs by Annexin-V/FITC propidium iodide staining based flow cytometric analysis (reference value: 90.10%); type: functional; details: NALM-6, 24 h, read-out: Activity
NALM-6 [8] = test: Induction of apoptosis in human NALM6 cells assessed as necrotic cells at 20 uM after 24 hrs by Annexin-V/FITC propidium iodide staining based flow cytometric analysis (reference value: 0%); type: functional
PBMC = test: Cytotoxicity against PHA-stimulated human PBMC assessed as reduction in cell viability at 25 uM after 48 hrs by MTT assay; type: cell-based
How it was run: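 Primary peripheral blood mononuclear cells seeded 1x10^5/well in complete RPMI; treated with 25 µM for 48 h. Viability by MTT (3 h, 37 °C, DMSO solubilization, 540 nm), vehicle taken as 100% viability; triplicate experiments, means ± standard deviation.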

HL-60 [9] = test: Cytotoxicity against human HL60 cells assessed as reduction in cell viability up to 200 uM after 48 hrs by MTT assay; type: functional, cell-based; details: Homo sapiens, HL-60, 48 h; read-out: IC50
How it was run: (§3)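 Cells (7x10^4/well) in RPMI-1640 with 10% FBS, 37 °C, 5% CO2; exposed to compound dilutions 0–200 µM (medium with 10% FBS, 0.4% DMSO) for 48 h. MTT added, 3 h at 37 °C, formazan dissolved in DMSO, absorbance 540 nm. IC50 from concentration–response; means ± standard deviation of three independent experiments.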

NALM-6 [10] = test: Synergistic cytotoxicity against human NALM6 cells assessed as reduction in cell viability by measuring combination index at 3 uM after 48 hrs in presence of 1 nM vincristine by MTT assay; type: functional
Jurkat = test: Cytotoxicity against human Jurkat cells assessed as reduction in cell viability up to 200 uM after 48 hrs by MTT assay; type: functional, cell-based; details: Homo sapiens, Jurkat, 48 h; read-out: IC50; how it was run: as §3
NALM-6 [11] = test: Cytotoxicity against human NALM6 cells assessed as cell growth inhibition at 20 uM after 96 hrs by trypan blue dye exclusion assay relative to control; type: functional; details: NALM-6, 96 h, read-out: GI; how it was run: as §2
NALM-6 [12] = test: Effect on actin expression level in human NALM6 cells at 20 uM after 24 hrs by Western blot analysis; type: ADME, cell-based; details: nalm-6, 24 h; how it was run: as §1
NALM-6 [13] = test: Synergistic cytotoxicity against human NALM6 cells assessed as reduction in cell viability by measuring combination index at 1.5 uM after 48 hrs in presence of 0.5 nM vincristine by MTT assay; type: functional
NALM-6 [14] = test: Cytotoxicity against human NALM6 cells assessed as reduction in cell viability up to 200 uM after 48 hrs by MTT assay; type: functional, cell-based; details: Homo sapiens, NALM-6, 48 h; read-out: IC50; how it was run: as §3
Homo sapiens = species on record: Homo sapiens; test: Inhibition of SRPK in human NALM6 cells assessed as decrease in RON mRNA expression level at 20 uM after 24 hrs by qRT-PCR analysis; type: cell-based
How it was run: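 Nalm6 given 20 µM for 24 h with 0.4% DMSO control; mRNA isolated with Tri Reagent, quantified spectrophotometrically, integrity checked on 1% agarose, then RT-PCR for target transcripts; one representative of three experiments.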

NALM-6 [15] = test: Induction of apoptosis in human NALM6 cells assessed as early apoptotic cells at 20 uM after 12 hrs by Annexin-V/FITC propidium iodide staining based flow cytometric analysis (reference value: 7.40%); type: functional
NALM-6 [16] = test: Induction of apoptosis in human NALM6 cells assessed as late apoptotic cells at 20 uM after 24 hrs by Annexin-V/FITC propidium iodide staining based flow cytometric analysis (reference value: 1.68%); type: functional
NALM-6 [17] = test: Induction of apoptosis in human NALM6 cells assessed as viable cells at 20 uM after 12 hrs by Annexin-V/FITC propidium iodide staining based flow cytometric analysis (reference value: 92.11%); type: functional; details: NALM-6, 12 h, read-out: Activity
NALM-6 [18] = test: Effect on actin expression level in human NALM6 cells at 20 uM after 24 hrs by qRT-PCR analysis; type: ADME, cell-based; details: nalm-6, 24 h
HL-60 [19] = test: Cytotoxicity against human HL60 cells assessed as cell growth inhibition at 20 uM after 96 hrs by trypan blue dye exclusion assay relative to control; type: functional; details: HL-60, 96 h, read-out: GI; how it was run: as §2
NALM-6 [20] = test: Antiproliferative activity against human NALM6 cells at 20 uM by trypan blue dye exclusion assay; type: functional, cell-based; details: TDE = time-dependent effect; how it was run: as §2
NALM-6 [21] = test: Induction of apoptosis in human NALM6 cells assessed as early apoptotic cells at 20 uM after 24 hrs by Annexin-V/FITC propidium iodide staining based flow cytometric analysis (reference value: 8.22%); type: functional

O=C(Nc1cc(C(F)(F)F)ccc1Nc1ccc(Br)cc1)c1ccccc1
Activity (NALM-6 [1]): inactive
Activity (NALM-6 [2]): Active
Activity (HL-60 [3]): Tde
Activity (NALM-6 [4]): 0.02%
Activity (NALM-6 [5]): inactive
Activity (NALM-6 [6]): 0.52%
viability at 20 µM (NALM-6 [7]): 73.2%
Activity (NALM-6 [8]): 0.01%
Activity (PBMC): Non-Toxic
IC50 (HL-60 [9]): 11.8 µM
CI (NALM-6 [10]): 1.05
IC50 (Jurkat): 33.8 µM
inhibition of growth at 20 µM (NALM-6 [11]): 72%
Activity (NALM-6 [12]): Non-Toxic
CI (NALM-6 [13]): 0.56
IC50 (NALM-6 [14]): 6 µM
inhibition (Homo sapiens): Active
Activity (NALM-6 [15]): 13.53%
Activity (NALM-6 [16]): 2.01%
viability at 20 µM (NALM-6 [17]): 85.9%
Activity (NALM-6 [18]): Non-Toxic
inhibition of growth at 20 µM (HL-60 [19]): 48%
Activity (NALM-6 [20]): Tde
Activity (NALM-6 [21]): 24.73%
